# In the library only some 3.6% were active in any assay of this set; here they are far more common.
# PAFAH1B2 inh – blocks human PAF acetylhydrolase 1b catalytic subunit 2; recombinant PAFAH1B2, FP-rhodamine activity probe, fluorescence polarization; hit rate 1.2% among 340,000; inhibition, % at 3.39 µM; P68402;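 active = inhibition above the mean of all tested compounds plus 3 SD, cut at about 24% in these data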
# PAFAH1B3 inh – PAFAH1B3 (human) inhibition; AID 492972; inhibition, % at 3.39 µM; hit rate 0.28% among 340,000; recombinant PAFAH1B3, FP-rhodamine probe, fluorescence polarization;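 active = inhibition above the screen-wide average of all tested compounds plus 3 SD, cut at about 25% in these data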
# VIM-2 inhibitor – blocks Pseudomonas aeruginosa VIM-2 metallo-beta-lactamase; purified VIM-2, nitrocefin hydrolysis, epi-absorbance fluorescence; inhibition, % at 5.6 µM; hit rate 0.89% among 290,000;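 active = inhibition above the mean of all tested compounds plus 3 SD, cutoff set per screening run, cut at about 7.5% in these data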;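 note: red hydrolysis product quenches plate fluorescence so inhibitors raise well fluorescence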
# pPAFAH inh – inhibitors of human plasma PAF acetylhydrolase (pPAFAH) | inhibition, % at 3.39 µM | recombinant pPAFAH, FP-rhodamine probe fluorescence polarization | hit rate 1.5% among 330,000;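 active = inhibition above the mean inhibition across the screen plus 3 SD, cut at about 25% in these data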;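 note: inhibitors block binding of the rhodamine activity-based probe so polarization drops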
# Target sequence (Q13093 whole entry, looked up): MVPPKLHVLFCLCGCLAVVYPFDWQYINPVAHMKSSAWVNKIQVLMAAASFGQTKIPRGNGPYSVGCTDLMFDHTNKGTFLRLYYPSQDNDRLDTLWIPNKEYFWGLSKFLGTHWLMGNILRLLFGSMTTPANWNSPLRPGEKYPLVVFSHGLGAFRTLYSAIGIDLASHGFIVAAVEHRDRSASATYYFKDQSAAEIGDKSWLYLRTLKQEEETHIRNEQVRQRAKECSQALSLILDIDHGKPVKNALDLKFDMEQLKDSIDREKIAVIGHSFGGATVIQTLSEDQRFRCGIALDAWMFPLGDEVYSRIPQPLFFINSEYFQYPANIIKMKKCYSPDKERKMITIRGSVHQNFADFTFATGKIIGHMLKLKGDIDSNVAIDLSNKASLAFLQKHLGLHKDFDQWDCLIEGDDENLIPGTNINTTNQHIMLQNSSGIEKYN
# IMP-1 inhibitor – inhibitors of Pseudomonas aeruginosa IMP-1 metallo-beta-lactamase; purified IMP-1, nitrocefin hydrolysis, epi-absorbance fluorescence; inhibition, % at 5.6 µM; hit rate 0.45% among 290,000;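 active = inhibition above the mean plus 3 SD of all compounds in the same screening run, cut at about 4.5% in these data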
#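 System: Purified recombinant IMP-1 metallo-beta-lactamase enzyme | Measured by: Fluorescence quenching readout, ex 480/em 530 nm | Replication: Singlicate | Incubation: 15 min preincubation plus 25 min reaction at 25 °C | Evaluation: Percent inhibition from optical density relative to buffer-blank wells | Benchmarks: DMSO with and without IMP-1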
# PAFAH2 FP inh – PAFAH2 (human) inhibition; Q99487; AID 492956; recombinant PAFAH2, FP-rhodamine activity probe, fluorescence polarization; hit rate 0.99% among 340,000; inhibition, % at 3.39 µM;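 active = inhibition above the mean over all tested compounds plus 3 SD, cut at about 30% in these data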;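 note: inhibitors block probe labeling of enzyme so polarization drops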
# A number is an active result; n = inactive; x = not tested or not shown.
SMILES,PAFAH1B2 inh,PAFAH1B3 inh,VIM-2 inhibitor,pPAFAH inh,IMP-1 inhibitor,PAFAH2 FP inh
CN(C)C(CNC(=O)c1cccc(S(=O)(=O)NCc2ccccc2)c1)c1ccccc1 (configuration not stated),n,n,x,x,x,n
COc1ccccc1-c1n[nH]c(=S)n1-c1ccccc1,25,n,8.9,n,n,n
Cc1cc(Br)ccc1OCC(=O)NNC(=O)C(=O)Nc1ccccc1,27.2,n,n,n,n,n
Cc1ccc2oc(C(=O)Nc3cc(C)on3)c(C)c2c1,n,n,x,n,x,n
O=C(NC1CCCCC1)C(c1ccc(F)cc1)N(C(=O)Cc1ccsc1)c1ccc(F)cc1 (configuration not stated),n,n,n,n,n,n
O=C(O)c1nn(CCOc2ccc(Br)cc2)c(=O)c2ccccc12,27,n,n,n,n,n
N#Cc1ccc(NC(=O)COC(=O)C2=COCCO2)cc1,n,n,n,n,n,n
O=C(COC(=O)c1ccccc1O)Nc1cc(S(=O)(=O)N2CCCCCC2)ccc1Cl,n,n,x,n,x,n
CCOc1cc(C=O)ccc1OCCSc1ccc(Cl)cc1,54,n,n,n,n,n
O=C(COC(=O)c1c(Cl)cccc1Cl)NC1CCCCCCC1,n,n,x,n,x,n
CCCc1[nH]nc2c1C(c1ccc(OCCN3CCOCC3)c(OCC)c1)C(C#N)=C(N)O2 (configuration not stated),n,n,8.7,n,n,n
CN(CCCNC(=O)c1cc2c(=O)[nH]c3ccccc3c2n1C)Cc1ccccc1,n,n,8.1,n,n,n
COC(=O)CCC(=O)OC1(C)C(=O)C2=CN(C(CO)CO)C(c3ccc(OC)cc3)=CC2=C(Br)C1=O (configuration not stated),x,x,x,n,x,x
O=C(CCc1ccc(S(=O)(=O)N2CCOCC2)cc1)N/N=C/c1ccc(O)c(O)c1O,n,n,n,28,n,n
Cn1c2ccccc2c(=O)c2ccc(-c3ccc4c(c3)OCO4)cc21,n,n,9.3,n,n,n
O=C(C[n+]1cnn(CC(=O)c2ccc(Cl)cc2Cl)c1)c1ccc([N+](=O)[O-])cc1,n,n,n,25,n,n
COc1ccccc1NS(=O)(=O)c1cccc(C(=O)NCC(c2ccccc2OC)N2CCCC2)c1 (configuration not stated),n,n,x,n,x,n
C/C(=N\NC(=O)c1cccc(N/N=C(\C)c2cc(O)ccc2O)c1)c1cc(O)ccc1O,n,n,n,31.6,n,n
O=C(COc1ccccc1)N=C1SC2CS(=O)(=O)CC2N1c1cccc(F)c1 (configuration not stated),n,n,n,n,n,n
COc1ccc(C2C3C=CCC(c4cccc(-c5ccc(C)cc5)c4)C3C(=O)N2Cc2ccccc2)cc1Cl (configuration not stated),n,n,x,n,x,n
COc1ccc(CNC(=O)Cc2c(C(=O)O)[nH]c3ccccc23)cc1,25,n,n,n,n,n
O=C(O)c1cc([N+](=O)[O-])ccc1NCc1ccccc1Cl,n,n,11.3,n,n,n
Cc1ccc(C(NC(=O)c2cccc(S(=O)(=O)N3CCN(C)CC3)c2)c2ccccc2)cc1 (configuration not stated),n,n,x,n,x,n
O=C1CN(C(=O)COC(=O)c2ccc([N+](=O)[O-])s2)c2ccccc2N1,n,46,x,n,x,32
O=C(O)c1cc(O)ccc1NC(=O)C(c1ccccc1)c1ccccc1,24,n,n,n,n,n
SMILES,PAFAH1B2 inh,PAFAH1B3 inh,VIM-2 inhibitor,pPAFAH inh,IMP-1 inhibitor,PAFAH2 FP inh
CS(=O)(=O)c1ccc(Cl)c(NC(=O)COC(=O)c2ccc(S(=O)(=O)N3CCCC3)cc2)c1,n,n,x,n,x,n
CCOC(=O)c1cc(-c2ccc(OC)cc2)nn1-c1ccc(C(=O)O)cc1,n,n,n,31,n,n
Cc1ccccc1S(=O)(=O)N1[C@@H](c2ccc(Br)cc2)C(C(=O)O)=CC[C@H]1c1ccc(Cl)cc1,84,n,x,n,x,n
COc1cccc([C@@H]2CC=C(C(=O)O)[C@H](c3cccc(Cl)c3)N2S(=O)(=O)c2ccc(C)cc2)c1,n,n,x,n,x,n
CCCN1CCN(CCCNC(=O)c2cc3c(=O)[nH]c4ccccc4c3s2)CC1,n,n,10,n,n,n
CC1(OC(=O)c2cccs2)C(=O)C=C2C=C(c3ccc(C#N)cc3)OC=C2C1=O (configuration not stated),x,x,x,45,x,x
O=C(CCN1CCN(c2ccccc2F)CC1)Nc1cccc(F)c1,n,n,n,n,n,n
CC(=O)C1CCC2C3CCC4CC(=O)CCC4(C)C3C(C)(O)CC12C (configuration not stated),n,n,x,x,x,n
CSc1nc2sc3c(c2c2nncn12)CCC3,n,n,11,n,n,n

# Screens as filed in PubChem BioAssay.
